From ChEMBL document CHEMBL1132458, “Potent and selective inhibition of varicella-zoster virus (VZV) by nucleoside analogues with an unusual bicyclic base” (J Med Chem, 1999)

Columns and labels:
Human alphaherpesvirus 3 [1] = assay: Compound was evaluated for the inhibition of VZV strains of YS; type: functional, organism-based
Human alphaherpesvirus 3 [2] = assay: Compound was evaluated for the inhibition of VZV strains of OKA; type: functional, organism-based
Human alphaherpesvirus 3 [3] = assay: Compound was evaluated for the inhibition of VZV (TK-) thymidine kinases Strain YS-R; type: functional, organism-based
HEL [4] = assay: Compound was evaluated for the cytotoxicity against HEL cells; details: Homo sapiens
Human alphaherpesvirus 3 [5] = assay: Compound was evaluated for the inhibition of VZV (TK-) thymidine kinases Strain 07; type: functional, organism-based
HEL [6] = assay: Compound was evaluated for the cytotoxicity against HEL cells; type: functional; details: Homo sapiens
Human alphaherpesvirus 3 [7] = assay: Compound was evaluated for the inhibition of VZV (TK-) thymidine kinase-deficient strain YS-R; type: functional, organism-based
In short: (§1)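 Confluent human embryonic lung (HEL) fibroblasts were infected with 20 PFU per well of virus for 1–2 h, and then residual virus was removed. Cells were then kept in MEM with 2% inactivated FCS, 1% L-glutamine and 0.3% sodium bicarbonate, plus serial compound concentrations. Plaques were scored after 5 days. EC50 is the concentration cutting plaque formation by 50% versus untreated control.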

Human alphaherpesvirus 3 [8] = assay: Compound was evaluated for the inhibition of VZV (TK-) thymidine kinase-deficient strain 07; type: functional, organism-based; in short: as §1

SMILES | EC50 (Human alphaherpesvirus 3 [1]) | EC50 (Human alphaherpesvirus 3 [2]) | EC50 (Human alphaherpesvirus 3 [3]) | EC50 (Human alphaherpesvirus 3 [5]) | EC50 (Human alphaherpesvirus 3 [7]) | EC50 (Human alphaherpesvirus 3 [8]) | IC50 (HEL [4]) | MCC (HEL [6])
CCCCCCc1cc2cn([C@H]3C[C@H](O)[C@@H](CO)O3)c(=O)nc2o1 | 2.8 µM | 1.3 µM |  |  | > 50 µM | > 50 µM | > 200 µM | 200 µM
CCCCCc1cc2cn([C@H]3C[C@H](O)[C@@H](CO)O3)c(=O)nc2o1 | 4.6 µM | 3 µM |  |  | > 50 µM | > 50 µM | > 50 µM | > 50 µM
CCCCCCCCCCCCc1cc2cn([C@H]3C[C@H](O)[C@@H](CO)O3)c(=O)nc2o1 | 1.1 µM | 1.3 µM | > 20 µM | > 50 µM |  |  | > 200 µM | 50 µM
Nc1nc2c(ncn2COCCO)c(=O)[nH]1 [ACYCLOVIR] |  |  |  |  |  |  | > 200 µM | > 200 µM
O=c1[nH]c(=O)n([C@H]2C[C@H](O)[C@@H](CO)O2)cc1/C=C/Br [BRIVUDINE] | 0.006 µM | 0.003 µM | > 300 µM | 144 µM |  |  | > 400 µM | > 150 µM

More lines, in order of falling EC50 (Human alphaherpesvirus 3 [1]), values ahead:

EC50 (Human alphaherpesvirus 3 [1]) | EC50 (Human alphaherpesvirus 3 [2]) | EC50 (Human alphaherpesvirus 3 [3]) | EC50 (Human alphaherpesvirus 3 [5]) | EC50 (Human alphaherpesvirus 3 [7]) | EC50 (Human alphaherpesvirus 3 [8]) | SMILES | IC50 (HEL [4]) | MCC (HEL [6])
0.5 µM | 0.5 µM | > 50 µM | > 50 µM |  |  | CCCCCCCCCCCc1cc2cn([C@H]3C[C@H](O)[C@@H](CO)O3)c(=O)nc2o1 | > 200 µM | 200 µM
0.39 µM | 0.17 µM | > 50 µM | > 50 µM |  |  | CCCCCCCc1cc2cn([C@H]3C[C@H](O)[C@@H](CO)O3)c(=O)nc2o1 | > 50 µM | > 50 µM
0.024 µM | 0.008 µM | > 50 µM | > 50 µM |  |  | CCCCCCCCc1cc2cn([C@H]3C[C@H](O)[C@@H](CO)O3)c(=O)nc2o1 | > 50 µM | > 50 µM
0.02 µM | 0.02 µM | > 200 µM | > 200 µM |  |  | CCCCCCCCCc1cc2cn([C@H]3C[C@H](O)[C@@H](CO)O3)c(=O)nc2o1 | > 200 µM | > 200 µM
0.008 µM | 0.015 µM | > 50 µM | > 50 µM |  |  | CCCCCCCCCCc1cc2cn([C@H]3C[C@H](O)[C@@H](CO)O3)c(=O)nc2o1 | > 50 µM | > 50 µM
